In the library only some 3.8% were active in any assay of this set; here they are far more common.
CSC inhib – cancer stem cell viability inhibitors, primary screen, luminescence | cancer stem cell-like cells viability | inhibition, % at 7.5 µM | 1.1% of 300,000 active | AID 2717, 2010; in the data active = inhibition above about 75%; tested in HMLE shEcad cells
MC4R antag cAMP – MC4R antagonists of cAMP signaling, primary screen, cell-based, TR-FRET, antagonist arm of biased-ligand search; inhibition, % at 6.5 µM; MC4R-expressing cells, MTII-stimulated cAMP, LANCE TR-FRET; 0.48% of 360,000 active;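 active = inhibition above its plate's cutoff, the mean of tested wells on that plate plus 3 SD, cut at about 29% in these data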;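 note: 0% = Melanotan II alone and 100% = Melanotan II plus saturating MCL0020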
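System: U2OS cells stably expressing human melanocortin 4 receptor (MC4R). Reagent: Melanotan II challenge after compound preincubation. Doses: 6.5 µM. Times: 30-min compound, 1-h challenge, 1-h detection, room temperature. Measured by: TR-FRET with Eu-cAMP and labeled anti-cAMP, 671 nm. Replicates: singlicate.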
ANO1 block – TMEM16A chloride channel inhibitors, primary screen, cell-based, HTS | Anoctamin-1 (Mus musculus), Q8BHY3 | HEK293 TMEM16A/YFP iodide influx fluorescence, ionomycin | normalized B-score (activity score, 25-100; higher = stronger inhibition) at 10 µM | 1.2% of 310,000 active | AID 588511, 2011;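 active = ratio plate-corrected score three or more library SD toward inhibition, starting fluorescence score within five deviations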;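 note: score derived from kinetic fluorescence span divided by baseline fluorescence per well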
TMEM16A act – TMEM16A chloride channel activators or potentiators, primary screen, cell-based, HTS | HEK293 TMEM16A/YFP-H148Q/I152L, iodide quench fluorescence; active compounds read low | B-score at 10 µM | 0.3% of 340,000 active | AID 623877, 2012;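 active = fluorescence-ratio B-score plate-corrected deviation score at least 3 library SD below zero, with starting fluorescence score within 5 deviations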;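 note: channel opened by trigger with iodide after compound preincubation; score built on the fluorescence ratio of max minus min over baseline; more negative score means more quench and so TMEM16A activation or potentiation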
MC4R barr agon – MC4R agonists recruiting beta-arrestin, primary screen, cell-based, luminescence, agonist arm of biased-ligand search; activation, % at 8.9 µM; 0.98% of 360,000 active; AID 540308, 2011; Melanocortin receptor 4 (Homo sapiens), P32245; U2OS MC4R beta-arrestin complementation; percent of melanotan II response, DMSO zero;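 active = activation above a per-plate cutoff, the mean activation of sample wells on that plate plus 3 SD, cut at about 8% in these data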
Beta cell apopt – inhibitors of cytokine-induced beta cell apoptosis, primary screen, luminescence | INS-1E cytokine-induced death, ATP luminescence, 48 h; percent of positive-control rescue, neutral wells zero | protection from apoptosis, % (no concentration beside the values) | 0.8% of 300,000 active | AID 435005, 2010;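 active = Every replicate reaches about 75%, or at least half do and their mean reaches it too, limit read from the data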;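 note: 0% = cytokine-treated negative control wells and 100% = positive control rescue; higher means more ATP so stronger rescue from cytokine killing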
MC4R barr ag – MC4R beta-arrestin agonists, retest, confirmation, cell-based, luminescence, U2OS | U2OS MC4R beta-arrestin recruitment; scaled DMSO 0%, Melanotan II 100% | activation, % at 8.9 µM | shares compounds with MC4R barr agon | 31% of 2,400 active;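 active = mean activation across replicates above the hit cutoff set in the earlier primary screen, cut at about 8% in these data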
MOR DOR agonist – agonists of MOR-DOR heterodimerization, counter-screen for MC4R biased agonist project, cell-based, luminescence; shares compounds with MC4R barr agon; U2OS PathHunter beta-arrestin, beta-gal luminescence; percent of deltorphin B response, DMSO zero; activation, % at 9.2 µM; 5.8% of 2,400 active;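 active = mean activation across replicates exceeds the hit threshold derived in the earlier primary screen, cut at about 18% in these data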;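 note: 100% = deltorphin B at 0.9 µM final and 0% = DMSO alone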
Numbers without * were called inactive; i = inactive; · = not tested or not shown.

SMILES	CSC inhib	MC4R antag cAMP	ANO1 block	TMEM16A act	MC4R barr agon	Beta cell apopt	MC4R barr ag	MOR DOR agonist
COc1cc(NC(=O)COc2ccccc2[N+](=O)[O-])ccc1NC(=O)c1cccs1	·	-4	·	i	38*	·	18*	10
Cc1cccc(NC(=S)NC(=O)C(c2ccccc2)c2ccccc2)n1	-9	-13	i	i	33*	-2	20*	7
COc1cccc(COC(=O)c2ccc3c(c2)NC(=O)C(C)S3)c1OC (centres undefined)	-1	2	i	i	19*	5	3	9
Cc1cc(CSc2ccccc2)ccc1NC(=O)c1ccc(Br)cc1	3	-4	i	i	9.9*	19	12*	7
COc1cc(CN(C)C(=O)C2CCN(S(=O)(=O)c3cccs3)CC2)ccc1OC(F)F	·	4	·	i	-1	·	·	·
Cc1[nH]c(C)c(S(=O)(=O)Nc2cccc(Cl)c2C)c1C(=O)N1CCCC1	2	17	i	i	-2	-4	·	·
CCCCC(=O)OCC(=O)N1N=C(c2c[nH]c3ccccc23)C(O)C1c1ccc(OC)cc1 (centres undefined)	3	12	25*	i	15*	0	8.3*	5
CC[n+]1c(/C=C2\Sc3ccccc3N2C)ccc2cccc(C)c21	·	-23	·	i	0	·	·	·
C#CCOCCOCCOCCNc1nc(N2CCN(C(=O)CCCCCCCCCCNC(=O)[C@@H](CCC(=O)O)n3cc(CCCCCN)nn3)CC2)nc(N2CCN(C(=O)CCCCCCCCCCNC(=O)[C@@H](CCC(=O)O)n3cc(CCCCCN)nn3)CC2)n1	3	-1	i	i	0	-3	·	·
CCC(C)NC(=O)c1c(N)n(/N=C/c2cccnc2)c2nc3ccccc3nc12 (centres undefined)	49	10	i	i	13*	15	28*	6
Cc1csc(NC(=O)CSc2nc(C(C)C)nc3ccccc23)n1	9	1	i	i	-1	-5	·	·
CC(C)CN(C(=O)CN(C)C(=O)c1ccco1)c1c(N)n(CC(C)C)c(=O)[nH]c1=O	-7	3	i	i	0	-6	·	·
C=CCNc1nc(Nc2ccc(OC)c(OC)c2)c2sc(-c3ccccc3)cc2n1	·	-2	·	·	0	·	·	·
C=C(C)c1ccc(C(C)(C)NC(=O)N(Cc2ccccc2)Cc2ccco2)cc1	13	-1	i	i	17*	-5	-3	4
Cc1cccnc1NC(=O)c1ccc(C(=O)c2ccccc2)cc1	5	0	i	i	-4	-3	·	·
CSc1ccccc1NC(=O)c1ccccc1C	-1	7	i	i	-1	-3	·	·
CC(C)(C)C1CCc2onc(C(=O)Nc3ccc4c(c3)OCO4)c2C1 (centres undefined)	10	-3	i	i	12*	-8	5	5
CCN1C(=O)[C@@H]2[C@H](C1=O)[C@@H]1CC(C(=O)OC)=C[C@@H](C(=O)OC)C3C1=C(C(=O)C3(CC)CC)[C@@H]2C (some centres undefined)	0	·	i	·	·	-7	·	·
CCSc1nnc(NC(=O)c2csc3c2CCCC3)s1	-12	0	i	i	15*	9	27*	15
CCCN(CCC)CC(O)Cn1cc(/C=C/C(=O)c2ccccc2)c2ccccc21 (centres undefined)	·	-5	·	i	1	·	·	·
COc1ccccc1NC(=S)NC(=O)c1ccc(Cn2cc(Br)cn2)cc1	-13	-24	i	i	24*	-3	12*	12
CCOC(=O)c1sc(NC(=O)c2cccc(S(=O)(=O)N(CC)CC)c2)cc1C	4	18	i	i	12*	1	0	5
Cc1cc(NS(=O)(=O)c2ccc(NC(=O)c3cnc(Cl)c(Cl)c3)cc2)nc(C)n1	-4	3	·	i	-3	-5	·	·
CCOC(=O)C1=C(COC(=O)c2cc(S(=O)(=O)N3CCOCC3)ccc2F)NC(=O)NC1C (centres undefined)	·	-58	·	i	0	·	·	·
Cc1ccccc1-n1c(CSC(=N)N)nc2ccccc2c1=O	-12	0	i	i	-2	-6	·	·
SMILES	CSC inhib	MC4R antag cAMP	ANO1 block	TMEM16A act	MC4R barr agon	Beta cell apopt	MC4R barr ag	MOR DOR agonist
Cc1ccc2[nH]c3c(=O)n(N)c(C)nc3c2c1	1	-11	i	i	1	0	·	·
C=CC[C@@H](CC(=O)N[C@@H](CO)Cc1ccccc1)C(=O)N[C@@H](COC(=O)[C@@H](CC=C)CC(=O)OC(C)(C)C)Cc1c[nH]c2ccccc12	-4	9	·	·	15*	-5	3	5
c1ccc(COC2CCCN(Cc3nc(Cc4ccccc4)no3)C2)cc1 (centres undefined)	4	5	i	i	9.9*	-1	1	4
S=C(NN=C(c1ccccc1)c1ccccn1)N(Cc1ccccn1)Cc1ccccn1	·	7	·	i	0	·	·	·
c1ccc2c(c1)oc1c(Nc3ccc4c(c3)OCO4)ncnc12	-3	-2	i	i	11*	16	2	8
COc1ccc(/C=N\NC(=O)c2cc(OCC(F)(F)F)ccc2OCC(F)(F)F)cc1	·	-1	i	i	11*	-1	6	7
Cn1c(=O)n(C)c2cc(N3CCOCC3)c(NC(=O)c3cccc(Cl)c3)cc21	-13	-1	i	i	0	1	·	·
Cc1cc(NCCCn2ccnc2)n2ncc(-c3ccc(Cl)cc3)c2n1	42	6	i	i	-3	15	·	·
O=C1NC(=O)C(=Cc2ccccc2[N+](=O)[O-])S1	·	3	·	i	-4	·	·	·
CCN(CC)S(=O)(=O)c1ccc(-c2nnc(SCC(=O)Nc3ccc4c(c3)OCO4)o2)cc1	24	4	i	i	10*	3	2	5
O=C(/C=C/c1ccc(O)cc1)c1ccccc1	39	1	i	i	-1	-1	·	·
OC(c1ccc(F)c(F)c1)c1nc(-c2ccc(Cl)cc2)cs1 (centres undefined)	·	2	·	·	2	·	·	·
O=S1(=O)CCN(C2CCCC2)CC1	·	3	·	·	-2	·	·	·
O=C(Nc1ccccc1)c1cc(C2COCCN2C(=O)C2CC2)on1 (centres undefined)	·	4	·	·	-1	·	·	·
O=C(NC1CCN(Cc2ccccc2)CC1)c1cc(S(=O)(=O)Nc2ccc(F)cc2)ccc1Cl	·	8	·	i	-2	·	·	·

Bioassay records from PubChem BioAssay.
